From ChEMBL document CHEMBL1154934, “Identification of piperazine-bisamide GHSR antagonists for the treatment of obesity” (Bioorg Med Chem Lett, 2010)

Columns and labels:
[1] = molecular target: Sodium-dependent noradrenaline transporter (Homo sapiens, UniProt P23975); assay: Inhibition of NET
[2] = molecular target: Sodium-dependent dopamine transporter (Homo sapiens, UniProt Q01959); assay: Inhibition of DAT
[3] = molecular target: T1, 5-hydroxytryptamine receptor 2C (Homo sapiens, UniProt P28335); assay: Inhibition of 5HT2C (receptor)
T1 sequence (P28335 whole entry): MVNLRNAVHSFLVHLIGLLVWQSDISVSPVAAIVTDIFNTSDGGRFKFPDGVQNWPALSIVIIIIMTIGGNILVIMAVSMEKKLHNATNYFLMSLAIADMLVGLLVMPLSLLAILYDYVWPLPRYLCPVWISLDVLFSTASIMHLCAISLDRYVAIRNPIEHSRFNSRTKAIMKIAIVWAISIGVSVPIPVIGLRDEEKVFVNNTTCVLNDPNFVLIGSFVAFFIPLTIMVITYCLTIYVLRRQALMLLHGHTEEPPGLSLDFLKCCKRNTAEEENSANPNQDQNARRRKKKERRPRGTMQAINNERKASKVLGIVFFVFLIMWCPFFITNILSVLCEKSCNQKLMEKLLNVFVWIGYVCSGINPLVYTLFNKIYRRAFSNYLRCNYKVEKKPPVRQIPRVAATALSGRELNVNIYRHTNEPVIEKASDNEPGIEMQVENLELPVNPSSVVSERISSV

[4] = molecular target: Muscarinic acetylcholine receptor M3 (Homo sapiens, UniProt P20309); assay: Inhibition of muscarinic M3 receptor
[5] = molecular target: T2, Growth hormone secretagogue receptor type 1 (Homo sapiens, UniProt Q92847); assay: Antagonist activity at human GHSR expressed in CHOK1 cells assessed as inhibition of ghrelin-induced intracellular calcium flux by aequorin flash luminescence assay; format: functional, cell-based, CHO-K1
Procedure, shortened: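 Aequorin flash luminescence in CHO-K1 cells stably co-expressing human ghrelin receptor and aequorin. […] IC50 values are means of three determinations.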

[6] = molecular target: Sodium-dependent serotonin transporter (Homo sapiens, UniProt P31645); assay: Inhibition of SERT
Mu-type opioid receptor = Mu-type opioid receptor (Homo sapiens, UniProt P35372); assay: Inhibition of mu opioid receptor
D(2) dopamine receptor = D(2) dopamine receptor (Homo sapiens, UniProt P14416); assay: Inhibition of dopamine D2 receptor
D(3) dopamine receptor = D(3) dopamine receptor (Homo sapiens, UniProt P35462); assay: Inhibition of dopamine D3 receptor
[7] = molecular target: Kappa-type opioid receptor (Homo sapiens, UniProt P41145); assay: Inhibition of kappa opioid receptor
[8] = molecular target: 5-hydroxytryptamine receptor 2A (Homo sapiens, UniProt P28223); assay: Inhibition of 5HT2A (receptor)
[9] = molecular target: T3, Alpha-2A adrenergic receptor (Homo sapiens, UniProt P08913); assay: Inhibition of alpha2A adrenergic receptor
T3 sequence (P08913 whole entry): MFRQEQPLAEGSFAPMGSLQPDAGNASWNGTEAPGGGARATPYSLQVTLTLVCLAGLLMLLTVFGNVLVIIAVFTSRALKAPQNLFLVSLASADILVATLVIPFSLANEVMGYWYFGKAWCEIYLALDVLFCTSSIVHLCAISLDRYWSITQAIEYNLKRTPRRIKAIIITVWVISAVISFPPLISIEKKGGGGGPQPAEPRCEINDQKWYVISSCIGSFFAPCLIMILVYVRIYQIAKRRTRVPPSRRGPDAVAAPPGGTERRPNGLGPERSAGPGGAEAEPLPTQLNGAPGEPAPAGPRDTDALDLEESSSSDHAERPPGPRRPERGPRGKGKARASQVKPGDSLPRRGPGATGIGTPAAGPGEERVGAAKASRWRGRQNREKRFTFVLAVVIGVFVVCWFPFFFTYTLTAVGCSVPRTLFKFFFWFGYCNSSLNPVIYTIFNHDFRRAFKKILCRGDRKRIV

Histamine H2 receptor = Histamine H2 receptor (Homo sapiens, UniProt P25021); assay: Inhibition of histamine H2 receptor
[10] = molecular target: Growth hormone secretagogue receptor type 1 (Rattus norvegicus) (UniProt O08725); assay: Agonist activity at rat GHSR expressed in CHO cells assessed as increase in ghrelin-induced [3H]IP accumulation at 10 uM after 1 hr by scintillation counting relative to ghrelin; format: functional, cell-based
Procedure, shortened: (§1)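 CHO cells stably expressing human or rat GHSR labelled 12 h with 3H-inositol (1 µCi/mL in DMEM), then exposed to ghrelin or compound at 37 °C for 1.0 h. Lysis with 20 mM formic acid, 4 °C, 4 h. Extract taken onto SPA beads, 12 h in the dark, then radioactivity counted. IP accumulation expressed as % of maximal ghrelin response at 10, 1.0 and 0.1 µM.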

[11] = molecular target: T2, Growth hormone secretagogue receptor type 1; assay: Agonist activity at human GHSR expressed in CHO cells assessed as increase in ghrelin-induced [3H]IP accumulation at 10 uM after 1 hr by scintillation counting relative to ghrelin; format: functional, cell-based; procedure, shortened: as §1
[12] = Induction of growth hormone release from Sprague-Dawley rat pituitary cells at 1 uM after 20 mins by RIA assay relative to ghrelin; format: functional, Pituitary gland cell
Procedure, shortened: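 Pituitary cells from 6–8-week-old male SD rats plated on poly-D-lysine and cultured 3 days at 37 °C. Washed with DMEM assay buffer (20 mM Hepes, 0.3% BSA) and held 5 min at 37 °C. Treated with rat ghrelin or compound for 20 min, then GH release measured as % of maximal ghrelin response. Means of three determinations.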

Sequence of Kappa-type opioid receptor (P41145 whole entry): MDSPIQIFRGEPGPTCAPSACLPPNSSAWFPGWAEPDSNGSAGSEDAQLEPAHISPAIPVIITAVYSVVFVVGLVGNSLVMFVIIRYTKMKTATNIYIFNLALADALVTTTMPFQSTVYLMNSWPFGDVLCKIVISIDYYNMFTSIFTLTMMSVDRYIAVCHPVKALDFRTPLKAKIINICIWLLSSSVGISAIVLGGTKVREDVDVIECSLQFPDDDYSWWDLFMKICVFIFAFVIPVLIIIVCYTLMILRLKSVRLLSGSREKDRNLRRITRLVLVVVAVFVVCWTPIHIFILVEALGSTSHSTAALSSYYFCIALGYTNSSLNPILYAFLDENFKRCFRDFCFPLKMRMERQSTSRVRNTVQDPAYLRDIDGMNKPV
Sequence of Growth hormone secretagogue receptor type 1 (Rattus norvegicus) (O08725 whole entry): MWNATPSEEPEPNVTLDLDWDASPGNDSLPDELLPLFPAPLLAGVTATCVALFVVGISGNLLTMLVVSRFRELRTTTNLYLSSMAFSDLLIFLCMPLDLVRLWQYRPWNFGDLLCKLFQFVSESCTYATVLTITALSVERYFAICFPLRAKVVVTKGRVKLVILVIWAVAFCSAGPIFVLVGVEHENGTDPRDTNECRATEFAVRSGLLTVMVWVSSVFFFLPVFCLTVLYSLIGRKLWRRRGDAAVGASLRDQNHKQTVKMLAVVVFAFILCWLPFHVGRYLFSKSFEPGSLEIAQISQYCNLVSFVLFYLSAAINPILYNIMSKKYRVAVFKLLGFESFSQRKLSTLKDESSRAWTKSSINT
Sequence of Sodium-dependent serotonin transporter (P31645 whole entry): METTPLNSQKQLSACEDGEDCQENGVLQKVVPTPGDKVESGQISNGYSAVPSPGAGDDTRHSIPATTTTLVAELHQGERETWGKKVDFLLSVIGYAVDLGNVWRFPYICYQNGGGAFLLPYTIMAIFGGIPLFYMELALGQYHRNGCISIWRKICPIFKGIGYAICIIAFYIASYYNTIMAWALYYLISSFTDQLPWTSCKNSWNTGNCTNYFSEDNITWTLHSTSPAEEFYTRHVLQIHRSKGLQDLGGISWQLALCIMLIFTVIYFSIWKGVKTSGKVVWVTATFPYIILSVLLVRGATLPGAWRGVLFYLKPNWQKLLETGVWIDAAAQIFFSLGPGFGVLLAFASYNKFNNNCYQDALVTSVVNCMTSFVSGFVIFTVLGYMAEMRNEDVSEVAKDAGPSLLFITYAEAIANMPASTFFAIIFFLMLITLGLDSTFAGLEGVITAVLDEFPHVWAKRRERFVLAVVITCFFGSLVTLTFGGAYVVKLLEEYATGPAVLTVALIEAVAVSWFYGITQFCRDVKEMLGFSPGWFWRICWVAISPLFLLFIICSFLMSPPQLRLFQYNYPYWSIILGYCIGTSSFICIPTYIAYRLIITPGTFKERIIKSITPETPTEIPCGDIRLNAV
Sequence of D(3) dopamine receptor (P35462 whole entry): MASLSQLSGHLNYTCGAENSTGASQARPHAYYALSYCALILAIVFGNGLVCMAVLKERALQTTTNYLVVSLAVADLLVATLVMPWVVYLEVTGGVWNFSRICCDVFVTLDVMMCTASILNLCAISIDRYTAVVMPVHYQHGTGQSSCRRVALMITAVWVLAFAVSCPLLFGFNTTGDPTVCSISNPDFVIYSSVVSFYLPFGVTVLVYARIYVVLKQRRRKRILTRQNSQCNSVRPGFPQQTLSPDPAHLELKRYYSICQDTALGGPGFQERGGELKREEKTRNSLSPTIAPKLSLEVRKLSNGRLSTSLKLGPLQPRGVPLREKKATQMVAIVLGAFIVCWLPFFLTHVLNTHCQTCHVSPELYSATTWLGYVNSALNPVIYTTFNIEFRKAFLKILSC
Sequence of Muscarinic acetylcholine receptor M3 (P20309 whole entry): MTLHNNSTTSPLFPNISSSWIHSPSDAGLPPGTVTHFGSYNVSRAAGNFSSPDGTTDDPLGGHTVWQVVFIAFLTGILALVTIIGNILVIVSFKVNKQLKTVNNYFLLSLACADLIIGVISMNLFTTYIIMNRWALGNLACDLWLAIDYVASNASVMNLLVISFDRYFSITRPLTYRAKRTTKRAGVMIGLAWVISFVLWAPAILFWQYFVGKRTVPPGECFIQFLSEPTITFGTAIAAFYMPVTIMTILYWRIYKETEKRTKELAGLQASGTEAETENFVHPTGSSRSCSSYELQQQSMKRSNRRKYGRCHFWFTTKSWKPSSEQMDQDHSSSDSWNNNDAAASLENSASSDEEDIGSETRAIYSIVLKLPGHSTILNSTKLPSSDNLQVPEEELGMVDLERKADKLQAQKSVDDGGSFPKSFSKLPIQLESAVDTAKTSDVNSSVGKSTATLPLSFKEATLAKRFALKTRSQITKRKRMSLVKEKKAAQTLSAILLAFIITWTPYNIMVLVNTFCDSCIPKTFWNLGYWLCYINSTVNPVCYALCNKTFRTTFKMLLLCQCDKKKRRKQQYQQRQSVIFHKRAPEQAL
Sequence of Mu-type opioid receptor (P35372 whole entry): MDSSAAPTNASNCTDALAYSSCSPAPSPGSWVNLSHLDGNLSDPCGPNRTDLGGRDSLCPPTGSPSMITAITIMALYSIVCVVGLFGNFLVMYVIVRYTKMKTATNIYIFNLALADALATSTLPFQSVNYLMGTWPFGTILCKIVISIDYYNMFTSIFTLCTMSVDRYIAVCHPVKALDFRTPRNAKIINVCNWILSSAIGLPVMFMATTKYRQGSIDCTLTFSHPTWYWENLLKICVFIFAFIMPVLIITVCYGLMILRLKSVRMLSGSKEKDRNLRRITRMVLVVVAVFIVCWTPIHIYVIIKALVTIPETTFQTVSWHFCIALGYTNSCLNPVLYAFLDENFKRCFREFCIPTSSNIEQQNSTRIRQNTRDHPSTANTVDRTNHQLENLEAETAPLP
Sequence of Sodium-dependent dopamine transporter (Q01959 whole entry): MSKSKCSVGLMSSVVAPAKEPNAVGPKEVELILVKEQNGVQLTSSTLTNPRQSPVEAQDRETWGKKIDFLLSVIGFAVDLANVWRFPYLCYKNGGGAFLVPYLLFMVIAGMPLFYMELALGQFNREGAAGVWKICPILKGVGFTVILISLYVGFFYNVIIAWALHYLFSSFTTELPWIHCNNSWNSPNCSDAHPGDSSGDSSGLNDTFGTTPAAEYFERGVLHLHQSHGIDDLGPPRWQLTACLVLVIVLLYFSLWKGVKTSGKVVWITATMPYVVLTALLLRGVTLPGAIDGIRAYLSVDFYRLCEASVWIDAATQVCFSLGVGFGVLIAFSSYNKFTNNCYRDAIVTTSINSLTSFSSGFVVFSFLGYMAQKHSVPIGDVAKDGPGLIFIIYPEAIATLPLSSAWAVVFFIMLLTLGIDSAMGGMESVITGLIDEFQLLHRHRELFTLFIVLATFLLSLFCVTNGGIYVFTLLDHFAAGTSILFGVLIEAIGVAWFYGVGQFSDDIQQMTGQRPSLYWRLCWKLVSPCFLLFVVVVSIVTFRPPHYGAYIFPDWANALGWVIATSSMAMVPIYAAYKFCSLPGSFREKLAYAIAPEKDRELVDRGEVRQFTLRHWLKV
Sequence of Sodium-dependent noradrenaline transporter (P23975 whole entry): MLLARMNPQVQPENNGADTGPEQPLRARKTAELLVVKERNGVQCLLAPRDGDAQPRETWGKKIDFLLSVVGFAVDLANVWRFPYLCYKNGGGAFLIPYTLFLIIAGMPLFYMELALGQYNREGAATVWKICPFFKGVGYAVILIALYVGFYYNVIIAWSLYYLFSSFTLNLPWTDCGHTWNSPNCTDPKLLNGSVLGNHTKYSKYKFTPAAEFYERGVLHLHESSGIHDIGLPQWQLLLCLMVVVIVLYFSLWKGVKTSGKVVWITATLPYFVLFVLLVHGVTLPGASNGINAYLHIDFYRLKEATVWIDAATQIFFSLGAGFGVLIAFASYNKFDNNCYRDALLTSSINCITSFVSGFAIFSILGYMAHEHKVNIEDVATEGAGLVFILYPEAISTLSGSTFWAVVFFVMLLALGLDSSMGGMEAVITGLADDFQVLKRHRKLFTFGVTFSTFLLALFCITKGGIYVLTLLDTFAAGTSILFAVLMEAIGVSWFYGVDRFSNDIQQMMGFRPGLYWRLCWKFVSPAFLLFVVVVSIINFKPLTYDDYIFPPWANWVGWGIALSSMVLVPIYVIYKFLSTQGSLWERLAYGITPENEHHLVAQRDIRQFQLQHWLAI
Sequence of Histamine H2 receptor (P25021 whole entry): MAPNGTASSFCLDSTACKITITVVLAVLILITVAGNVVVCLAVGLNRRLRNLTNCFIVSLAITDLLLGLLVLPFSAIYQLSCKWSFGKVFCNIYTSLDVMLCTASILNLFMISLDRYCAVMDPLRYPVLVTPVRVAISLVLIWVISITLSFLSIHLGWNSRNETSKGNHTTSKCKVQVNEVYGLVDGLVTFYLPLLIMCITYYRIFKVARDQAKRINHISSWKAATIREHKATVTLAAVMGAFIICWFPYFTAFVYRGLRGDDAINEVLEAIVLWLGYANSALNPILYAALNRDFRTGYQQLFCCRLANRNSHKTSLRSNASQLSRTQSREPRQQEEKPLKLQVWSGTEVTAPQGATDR
Sequence of D(2) dopamine receptor (P14416 whole entry): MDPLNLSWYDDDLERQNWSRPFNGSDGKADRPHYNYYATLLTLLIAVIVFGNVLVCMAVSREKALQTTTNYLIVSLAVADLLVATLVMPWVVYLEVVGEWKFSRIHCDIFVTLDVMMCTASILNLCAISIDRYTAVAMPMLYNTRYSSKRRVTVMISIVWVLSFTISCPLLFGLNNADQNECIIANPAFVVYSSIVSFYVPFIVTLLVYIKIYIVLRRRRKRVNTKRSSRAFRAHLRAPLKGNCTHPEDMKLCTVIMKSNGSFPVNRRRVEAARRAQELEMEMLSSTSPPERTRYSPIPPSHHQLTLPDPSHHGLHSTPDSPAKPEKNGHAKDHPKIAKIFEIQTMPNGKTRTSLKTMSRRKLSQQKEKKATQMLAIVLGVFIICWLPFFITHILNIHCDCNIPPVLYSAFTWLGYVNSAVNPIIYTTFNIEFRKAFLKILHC

SMILES | Ki [1] [µM] | Ki [2] [µM] | Ki [3] [µM] | Ki [4] [µM] | IC50 [5] [µM] | Ki [6] [µM] | Ki (Mu-type opioid receptor) [µM] | Ki (D(2) dopamine receptor) [µM] | Ki (D(3) dopamine receptor) [µM] | Ki [7] [µM] | Ki [8] [µM] | Ki [9] [µM] | Ki (Histamine H2 receptor) [µM] | Activity [10] [%] | Activity [11] [%] | Activity [12] [%]
COc1cccc(-c2ccc(C(=O)N3CCN(C(=O)c4ccc5cc[nH]c5c4)[C@H](C)C3)cc2)c1 | > 10 | > 10 | > 10 | > 10 | 0.64 | > 10 | > 10 | > 10 | > 10 | > 10 | > 10 | > 10 | > 10 | – | – | –
C[C@H]1CN(C(=O)c2ccc(-c3ccc(OC(F)(F)F)cc3)cc2)CCN1C(=O)c1ccc2cc[nH]c2c1 | > 10 | > 10 | > 10 | > 10 | 0.136 | > 10 | > 10 | > 10 | > 10 | > 10 | > 10 | > 10 | > 10 | – | – | –
C[C@H]1CN(C(=O)c2ccc(-c3ccccn3)cc2)CCN1C(=O)c1ccc2cc[nH]c2c1 | – | – | – | – | 0.0422 | – | – | – | – | – | – | – | – | 12 | – | –
C[C@H]1CN(C(=O)c2ccc(-c3cccc(OC(F)(F)F)c3)cc2)CCN1C(=O)c1ccc2cc[nH]c2c1 | > 10 | > 10 | > 10 | > 10 | 0.0465 | > 10 | > 10 | > 10 | > 10 | > 10 | > 10 | > 10 | > 10 | – | – | –
Cc1noc(C)c1-c1ccc(C(=O)N2CCN(C(=O)c3ccc4cc[nH]c4c3)[C@@H](C)C2)cc1 | – | – | – | – | 0.245 | – | – | – | – | – | – | – | – | 5 | – | –
Cc1ccccc1-c1ccc(C(=O)N2CCN(C(=O)c3ccc4cc[nH]c4c3)[C@@H](C)C2)cc1 | > 10 | > 10 | > 10 | > 10 | 0.0029 | > 10 | > 10 | > 10 | > 10 | > 10 | > 10 | > 10 | > 10 | 31 | 32 | 18
Cc1ccccc1-c1ccc(C(=O)N2CCN(C(=O)c3ccc4cc[nH]c4c3)[C@@H](C)C2)cc1F | – | – | – | – | 0.009 | – | – | – | – | – | – | – | – | 16 | – | –
C[C@H]1CN(C(=O)c2ccc(-c3cccc(C(F)(F)F)c3)cc2)CCN1C(=O)c1ccc2cc[nH]c2c1 | > 10 | > 10 | > 10 | > 10 | 0.077 | > 10 | > 10 | > 10 | > 10 | > 10 | > 10 | > 10 | > 10 | – | – | –
COc1cccc(-c2ccc(C(=O)N3CCN(C(=O)c4ccc5cc[nH]c5c4)C[C@H]3C)cc2)c1 | – | – | – | – | 0.068 | – | – | – | – | – | – | – | – | – | – | –
Cc1cc(-c2ccccc2)ccc1C(=O)N1CCN(C(=O)c2ccc3cc[nH]c3c2)[C@@H](C)C1 | – | – | – | – | 0.0143 | – | – | – | – | – | – | – | – | 36 | – | –
C[C@H]1CN(C(=O)c2ccc(-c3ccccc3Cl)cn2)CCN1C(=O)c1ccc2cc[nH]c2c1 | – | – | – | – | 0.0372 | – | – | – | – | – | – | – | – | 18 | – | –
C[C@H]1CN(C(=O)c2ccc(-c3ccc(F)cc3)cc2)CCN1C(=O)c1ccc2cc[nH]c2c1 | > 10 | > 10 | > 10 | > 10 | 0.064 | > 10 | > 10 | > 10 | > 10 | > 10 | > 10 | > 10 | > 10 | – | – | –
C[C@H]1CN(C(=O)c2csc(-c3ccccc3F)n2)CCN1C(=O)c1ccc2cc[nH]c2c1 | – | – | – | – | 0.0337 | – | – | – | – | – | – | – | – | 14 | – | –
COc1ccc(-c2ccc(C(=O)N3CCN(C(=O)c4ccc5cc[nH]c5c4)[C@@H](C)C3)cc2)cc1 | > 10 | > 10 | > 10 | > 10 | 0.007 | > 10 | > 10 | > 10 | > 10 | > 10 | > 10 | > 10 | > 10 | 34 | 33 | –
